{
  "source": "ChEMBL document CHEMBL1629448",
  "about": "“Identification and synthesis of novel inhibitors of acetyl-CoA carboxylase with in vitro and in vivo efficacy on fat oxidation” (J Med Chem, 2010)",
  "key": {"[1]": {"test": "Inhibition of N-terminal His-tagged rat recombinant ACC2 expressed in high five insect cells by ATP consumption assay"}, "[2]": {"target": "T1, Peroxisome proliferator-activated receptor alpha (Homo sapiens) (UniProt Q07869)", "T1 sequence (whole entry)": "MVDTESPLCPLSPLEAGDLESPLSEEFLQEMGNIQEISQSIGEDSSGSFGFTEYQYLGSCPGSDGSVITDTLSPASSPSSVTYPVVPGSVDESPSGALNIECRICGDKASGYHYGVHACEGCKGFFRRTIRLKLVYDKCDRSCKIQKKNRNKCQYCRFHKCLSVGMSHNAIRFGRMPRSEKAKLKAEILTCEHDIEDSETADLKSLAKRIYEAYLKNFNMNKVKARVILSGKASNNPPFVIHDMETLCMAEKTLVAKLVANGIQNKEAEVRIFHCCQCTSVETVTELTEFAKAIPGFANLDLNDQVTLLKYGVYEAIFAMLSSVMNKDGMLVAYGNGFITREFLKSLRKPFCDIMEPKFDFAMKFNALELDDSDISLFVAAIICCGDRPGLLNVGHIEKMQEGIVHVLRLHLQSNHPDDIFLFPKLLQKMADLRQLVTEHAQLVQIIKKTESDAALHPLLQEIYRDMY", "test": "Inhibition of PPARalpha"}, "[3]": {"target": "T2, Peroxisome proliferator-activated receptor gamma (Homo sapiens) (UniProt P37231)", "T2 sequence (whole entry)": "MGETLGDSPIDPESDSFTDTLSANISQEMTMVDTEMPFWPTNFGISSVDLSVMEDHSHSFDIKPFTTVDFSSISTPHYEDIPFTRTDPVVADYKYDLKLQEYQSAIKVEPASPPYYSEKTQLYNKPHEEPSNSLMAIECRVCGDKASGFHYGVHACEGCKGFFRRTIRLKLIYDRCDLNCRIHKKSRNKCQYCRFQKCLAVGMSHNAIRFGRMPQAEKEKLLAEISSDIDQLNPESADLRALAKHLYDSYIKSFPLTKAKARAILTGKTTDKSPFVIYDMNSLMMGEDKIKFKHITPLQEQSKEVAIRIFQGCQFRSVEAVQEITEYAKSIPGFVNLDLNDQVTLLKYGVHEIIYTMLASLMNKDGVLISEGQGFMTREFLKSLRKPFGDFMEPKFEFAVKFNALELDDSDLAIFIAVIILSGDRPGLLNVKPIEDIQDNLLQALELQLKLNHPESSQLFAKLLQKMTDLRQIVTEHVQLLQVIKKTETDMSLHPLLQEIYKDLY", "test": "Inhibition of PPARgamma"}, "[4]": {"tested_on": "Hepatocyte", "test": "Stimulation of fat oxidation in human hepatocytes assessed as release of 3H2O from ss-oxidation of [9,10(n)-3[3H]palmitic acid after 4 hrs", "format": "functional, cell-based", "procedure,_shortened": "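Attached human hepatocytes washed with PBS, then incubated in DMEM with 5 μM ³H-palmitic acid (15000 Bq/ml), 0.2 mg/mL BSA, 500 μM L-carnitine, 0.1% DMSO, 25 mM glucose and inhibitor. Started with 0.5 μCi [³H]palmitate. ³H₂O release measured after 4 h by scintillation. Expressed as fold of the 0 μM control; means ± SEM (n = 4).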"}, "[5]": {"tested_on": "Rattus norvegicus", "test": "Plasma concentration in Wistar rat at 3 mg/kg, iv measured immediately after dosing", "format": "ADME, organism-based", "set-up": "dose 3 mg/kg, route intravenous", "conditions": "in vivo", "procedure,_shortened": "(§1)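 Wistar rats given an intravenous bolus of 3 mg/kg in 5% solutol solution. Plasma sampled at eight time points over 24 h. Drug quantified by LC-MS/MS against an internal standard. C0h is the concentration immediately after dosing; AUC0-inf, clearance, t1/2 and Vdss were also derived.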"}, "[6]": {"test": "AUC (0 to infinity) in Wistar rat plasma at 3 mg/kg, iv", "format": "ADME, organism-based", "set-up": "dose 3 mg/kg, route intravenous, time infinity", "procedure,_shortened": "as §1"}, "[7]": {"test": "Clearance in Wistar rat plasma at 3 mg/kg, iv", "format": "ADME, organism-based", "set-up": "dose 3 mg/kg, route intravenous", "procedure,_shortened": "as §1"}, "[8]": {"test": "Cmax in Wistar rat liver at 10 mg/kg, po", "format": "ADME, organism-based", "set-up": "dose 10 mg/kg, route oral", "procedure,_shortened": "(§2)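 Female Wistar rats given a single oral dose of 10 mg/kg in 10% DMSO. Plasma and liver sampled at eight time points over 24 h, three animals killed per time point. Drug levels measured by LC-MS/MS with an internal standard. […] Values are means ± SD (n = 3).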"}, "[9]": {"test": "Tmax in Wistar rat liver at 10 mg/kg, po", "format": "ADME, organism-based", "set-up": "dose 10 mg/kg, route oral", "procedure,_shortened": "as §2"}, "[10]": {"test": "Drug concentration in Wistar rat plasma at 10 mg/kg, po measured 6 hrs post dose", "format": "ADME, organism-based", "set-up": "dose 10 mg/kg, route oral", "conditions": "read-out: Drug uptake", "procedure,_shortened": "as §2"}, "[11]": {"test": "Drug concentration in Wistar rat liver at 10 mg/kg, po measured 6 hrs post dose", "format": "ADME, organism-based", "set-up": "dose 10 mg/kg, route oral", "conditions": "read-out: Drug uptake", "procedure,_shortened": "as §2"}, "[12]": {"test": "Half life in Wistar rat plasma at 10 mg/kg, po", "format": "ADME, organism-based", "set-up": "dose 10 mg/kg, route oral", "procedure,_shortened": "as §2"}, "[13]": {"test": "Half life in Wistar rat liver at 10 mg/kg, po", "format": "ADME, organism-based", "set-up": "dose 10 mg/kg, route oral", "procedure,_shortened": "as §2"}, "[14]": {"test": "Ratio of AUC (0 to infinity) in liver to plasma of Wistar rat at 10 mg/kg, po", "format": "ADME, organism-based", "set-up": "dose 10 mg/kg, route oral", "procedure,_shortened": "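Female Wistar rats received a single oral 10 mg/kg dose in 10% DMSO. Plasma and liver were sampled at eight time points over 24 h, with three animals killed per time point. Drug levels were measured by LC-MS/MS against an internal standard. Liver/plasma ratio was calculated from AUC0-inf.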"}, "[15]": {"tested_on": "Rattus norvegicus", "test": "Stimulation of fat oxidation in Wistar rat assessed as decrease in respiratory quotient at 50 mg/kg, po administered 2 hrs before lipid load", "format": "functional, organism-based", "set-up": "dose 50 mg/kg", "procedure,_shortened": "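Female Wistar rats housed singly in calorimetry cages, acclimated at least 12 h. Dosed orally with 50 mg/kg or vehicle. Two hours later, oral 10 mL/kg 20% Lipofundin MCT (2 g fat/kg) or PBS. O₂ and CO₂ measured every 17 min per cage for 1 min. RQ is CO₂ production/O₂ consumption.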"}},
  "note": "Activity calls are given as the source filed them. No cut-off for these calls is given here.",
  "data": [
    {"smiles": "CC(=O)N[C@@H](C)CCc1ccc(Oc2ccc(OC(C)C)nc2)cc1", "values": [
      {"measurement": "IC50", "setting": "[1]", "value": 400, "unit": "nM"},
      {"measurement": "inhibition", "setting": "[2]", "value": "inactive"},
      {"measurement": "inhibition", "setting": "[3]", "value": "inactive"},
      {"measurement": "Activity", "setting": "[4]", "value": "Dose-dependent effect"},
      {"measurement": "concentration", "setting": "[5]", "value": 5.2, "unit": "µM"},
      {"measurement": "AUC(0-inf)", "setting": "[6]", "value": 5.6, "unit": "µM·h"},
      {"measurement": "clearance", "setting": "[7]", "value": 26.7, "unit": "mL/min/kg"},
      {"measurement": "Cmax", "setting": "[8]", "value": 21.8, "unit": "µM"},
      {"measurement": "Tmax", "setting": "[9]", "value": 2, "unit": "h"},
      {"measurement": "concentration at 6 h", "setting": "[10]", "value": 1.59, "unit": "µM"},
      {"measurement": "concentration at 6 h", "setting": "[11]", "value": 7.59, "unit": "µM"},
      {"measurement": "half-life", "setting": "[12]", "value": 1.8, "unit": "h"},
      {"measurement": "half-life", "setting": "[13]", "value": 3, "unit": "h"},
      {"measurement": "Kp", "setting": "[14]", "value": 6},
      {"measurement": "Activity", "setting": "[15]", "value": "Active"}
    ]}
  ]
}
